{"source": "ChEMBL document CHEMBL4706728", "about": "“Discovery of a Highly Selective and Potent TRPC3 Inhibitor with High Metabolic Stability and Low Toxicity” (ACS Med Chem Lett, 2021)", "key": {"[1]": {"experiment": "Metabolic stability in human liver microsomes assessed as half life at […] measured up to 240 mins in presence of NADPH regeneration system by LC-MS analysis", "format": "ADME, Microsome"}, "[2]": {"experiment": "Binding affinity to human His8-MBP-TRPC3b I395V mutant expressed in baculovirus infected Sf9 cells incubated for 1 hr by LC-MS analysis", "method_in_brief": "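Purified hTRPC3 protein incubated with compound for 1 h. Free compound removed by repeated size-exclusion chromatography. Methanol added to denature the protein and extract bound compound, which is detected by LC-MS against a prepared control. MS data collected from 2.5 min onward to keep buffer salts out.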"}, "[3]": {"target": "Transient receptor potential cation channel subfamily M member 8 (Homo sapiens) (UniProt Q7Z2W7)", "sequence (Q7Z2W7 whole entry, looked up)": "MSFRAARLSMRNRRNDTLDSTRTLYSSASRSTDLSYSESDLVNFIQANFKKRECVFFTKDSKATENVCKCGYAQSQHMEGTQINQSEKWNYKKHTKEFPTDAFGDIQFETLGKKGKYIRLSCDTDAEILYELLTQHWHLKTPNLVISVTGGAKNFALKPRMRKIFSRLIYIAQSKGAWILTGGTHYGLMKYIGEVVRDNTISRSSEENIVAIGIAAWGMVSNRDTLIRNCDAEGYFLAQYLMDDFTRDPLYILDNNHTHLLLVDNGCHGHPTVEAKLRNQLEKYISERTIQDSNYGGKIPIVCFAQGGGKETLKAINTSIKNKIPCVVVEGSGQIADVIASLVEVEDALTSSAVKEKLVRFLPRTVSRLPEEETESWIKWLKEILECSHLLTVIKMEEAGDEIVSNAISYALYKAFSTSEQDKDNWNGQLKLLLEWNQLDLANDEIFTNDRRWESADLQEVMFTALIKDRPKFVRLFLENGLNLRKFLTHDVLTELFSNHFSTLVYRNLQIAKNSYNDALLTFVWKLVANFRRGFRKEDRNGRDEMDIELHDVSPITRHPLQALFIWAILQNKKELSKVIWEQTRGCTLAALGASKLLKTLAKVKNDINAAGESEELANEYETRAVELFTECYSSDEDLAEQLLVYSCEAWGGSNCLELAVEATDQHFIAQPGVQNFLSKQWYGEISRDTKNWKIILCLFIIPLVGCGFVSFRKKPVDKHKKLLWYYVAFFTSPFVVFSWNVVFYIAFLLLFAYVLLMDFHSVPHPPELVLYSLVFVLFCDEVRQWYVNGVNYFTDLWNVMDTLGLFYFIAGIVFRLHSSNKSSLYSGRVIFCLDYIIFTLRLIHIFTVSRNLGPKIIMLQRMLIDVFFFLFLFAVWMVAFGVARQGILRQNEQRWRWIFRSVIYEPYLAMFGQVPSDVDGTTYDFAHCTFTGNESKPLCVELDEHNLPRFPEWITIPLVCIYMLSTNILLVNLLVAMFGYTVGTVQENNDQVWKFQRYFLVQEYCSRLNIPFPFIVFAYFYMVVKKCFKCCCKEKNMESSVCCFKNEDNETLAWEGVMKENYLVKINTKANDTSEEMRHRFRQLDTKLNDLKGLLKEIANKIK", "experiment": "Inhibition of human TRPM8 expressed in HEK293 cells assessed as inhibition of […]-induced current at 10 uM by whole cell patch-clamp method", "format": "cell-based", "method_in_brief": "(§1)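 TRP channels overexpressed in HEK293 cells (hTRPA1, rTRPV1, rTRPV4, mouse TRPC6, hTRPC7, hTRPM8). Whole-cell patch clamp with Ca2+-free solutions to avoid desensitization. Channels fully activated with high concentrations of their agonists (AITC for TRPA1, capsaicin for TRPV1, GSK1016790A for TRPV4), then 10 μM test compound perfused with agonist. Result expressed as percentage of peak current blocked; mean ± SD.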"}, "[4]": {"target": "Transient receptor potential cation channel subfamily A member 1 (Homo sapiens) (UniProt O75762)", "sequence (O75762 whole entry)": "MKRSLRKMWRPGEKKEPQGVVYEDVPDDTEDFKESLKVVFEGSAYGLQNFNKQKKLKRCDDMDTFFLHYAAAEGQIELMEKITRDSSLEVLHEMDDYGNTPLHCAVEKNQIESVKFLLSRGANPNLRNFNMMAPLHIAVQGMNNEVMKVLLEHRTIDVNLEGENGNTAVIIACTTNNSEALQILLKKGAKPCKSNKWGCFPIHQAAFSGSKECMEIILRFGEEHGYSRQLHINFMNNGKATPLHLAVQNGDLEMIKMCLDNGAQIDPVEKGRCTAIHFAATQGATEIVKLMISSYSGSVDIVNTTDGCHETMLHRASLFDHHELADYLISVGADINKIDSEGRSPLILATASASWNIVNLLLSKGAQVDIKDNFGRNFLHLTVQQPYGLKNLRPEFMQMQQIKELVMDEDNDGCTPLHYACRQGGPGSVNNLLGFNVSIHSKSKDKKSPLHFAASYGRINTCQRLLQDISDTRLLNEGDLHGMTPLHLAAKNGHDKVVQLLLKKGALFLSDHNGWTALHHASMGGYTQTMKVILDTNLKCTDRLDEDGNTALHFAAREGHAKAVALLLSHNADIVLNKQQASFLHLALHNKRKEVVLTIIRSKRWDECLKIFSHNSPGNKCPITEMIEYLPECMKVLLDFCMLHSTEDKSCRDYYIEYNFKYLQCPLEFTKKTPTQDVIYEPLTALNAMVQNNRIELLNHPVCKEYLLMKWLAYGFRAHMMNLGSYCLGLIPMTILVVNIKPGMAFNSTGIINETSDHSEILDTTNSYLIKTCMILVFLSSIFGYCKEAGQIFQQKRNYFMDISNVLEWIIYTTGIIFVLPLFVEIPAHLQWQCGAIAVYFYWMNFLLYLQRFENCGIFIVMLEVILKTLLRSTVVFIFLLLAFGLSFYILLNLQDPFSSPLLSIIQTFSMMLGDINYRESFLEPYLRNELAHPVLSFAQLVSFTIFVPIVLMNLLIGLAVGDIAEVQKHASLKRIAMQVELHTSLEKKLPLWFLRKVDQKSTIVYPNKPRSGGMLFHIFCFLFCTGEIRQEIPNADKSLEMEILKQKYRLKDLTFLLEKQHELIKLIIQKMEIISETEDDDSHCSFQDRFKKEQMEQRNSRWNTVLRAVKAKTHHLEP", "experiment": "Inhibition of human TRPA1 expressed in HEK293 cells assessed as inhibition of AITC-induced current at 10 uM by whole cell patch-clamp method", "format": "cell-based", "method_in_brief": "as §1"}, "[5]": {"target": "Transient receptor potential cation channel subfamily V member 4 (Rattus norvegicus) (UniProt Q9ERZ8)", "sequence (Q9ERZ8 whole entry)": "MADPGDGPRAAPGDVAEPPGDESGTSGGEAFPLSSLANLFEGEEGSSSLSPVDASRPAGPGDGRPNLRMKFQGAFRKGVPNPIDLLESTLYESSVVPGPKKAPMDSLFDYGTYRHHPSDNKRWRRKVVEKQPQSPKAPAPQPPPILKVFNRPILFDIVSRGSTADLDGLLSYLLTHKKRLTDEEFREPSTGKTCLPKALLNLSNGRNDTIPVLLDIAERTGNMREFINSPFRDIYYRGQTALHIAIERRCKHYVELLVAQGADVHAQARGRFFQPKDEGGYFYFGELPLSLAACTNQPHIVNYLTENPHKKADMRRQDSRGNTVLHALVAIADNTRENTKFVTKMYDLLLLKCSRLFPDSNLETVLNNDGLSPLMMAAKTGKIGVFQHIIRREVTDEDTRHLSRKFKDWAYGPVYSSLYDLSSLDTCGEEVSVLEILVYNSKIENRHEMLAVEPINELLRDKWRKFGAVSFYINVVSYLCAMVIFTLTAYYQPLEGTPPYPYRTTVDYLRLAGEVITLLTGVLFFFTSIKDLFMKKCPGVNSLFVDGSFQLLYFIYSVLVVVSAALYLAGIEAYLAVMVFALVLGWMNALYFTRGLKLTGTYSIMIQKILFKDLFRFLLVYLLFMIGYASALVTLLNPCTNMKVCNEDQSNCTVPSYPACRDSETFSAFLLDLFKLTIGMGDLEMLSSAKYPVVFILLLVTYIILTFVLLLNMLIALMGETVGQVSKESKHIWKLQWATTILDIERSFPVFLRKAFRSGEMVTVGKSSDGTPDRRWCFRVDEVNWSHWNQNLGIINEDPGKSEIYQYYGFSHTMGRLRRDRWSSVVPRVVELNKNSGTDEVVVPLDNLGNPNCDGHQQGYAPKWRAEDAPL", "experiment": "Inhibition of rat TRPV4 expressed in HEK293 cells assessed as inhibition of GSK101-induced current at 10 uM by whole cell patch-clamp method", "format": "cell-based", "method_in_brief": "as §1"}, "[6]": {"target": "Transient receptor potential cation channel subfamily V member 1 (Rattus norvegicus) (UniProt O35433)", "sequence (O35433 whole entry)": "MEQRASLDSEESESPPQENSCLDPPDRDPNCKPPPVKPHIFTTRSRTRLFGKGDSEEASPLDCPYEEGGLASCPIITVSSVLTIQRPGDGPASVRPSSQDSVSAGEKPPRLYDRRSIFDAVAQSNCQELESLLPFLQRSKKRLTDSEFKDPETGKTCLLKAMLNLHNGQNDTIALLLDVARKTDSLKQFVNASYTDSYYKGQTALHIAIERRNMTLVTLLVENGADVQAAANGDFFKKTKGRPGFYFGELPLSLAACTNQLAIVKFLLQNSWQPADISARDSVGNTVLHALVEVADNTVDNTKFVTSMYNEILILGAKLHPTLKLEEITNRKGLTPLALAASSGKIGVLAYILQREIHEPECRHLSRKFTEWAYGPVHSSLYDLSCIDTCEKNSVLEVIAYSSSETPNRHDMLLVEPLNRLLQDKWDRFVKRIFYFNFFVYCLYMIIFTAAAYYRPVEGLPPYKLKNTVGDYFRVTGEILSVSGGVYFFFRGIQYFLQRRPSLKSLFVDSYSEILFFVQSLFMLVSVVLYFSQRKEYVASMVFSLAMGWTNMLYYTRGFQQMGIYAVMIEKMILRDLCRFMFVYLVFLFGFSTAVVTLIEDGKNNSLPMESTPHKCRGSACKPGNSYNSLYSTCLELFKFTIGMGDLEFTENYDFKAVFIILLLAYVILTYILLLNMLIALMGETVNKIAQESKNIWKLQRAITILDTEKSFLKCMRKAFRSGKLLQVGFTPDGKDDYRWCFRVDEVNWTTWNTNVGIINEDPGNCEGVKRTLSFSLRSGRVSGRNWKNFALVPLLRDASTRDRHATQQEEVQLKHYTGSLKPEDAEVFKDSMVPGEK", "experiment": "Inhibition of rat TRPV1 expressed in HEK293 cells assessed as inhibition of capsaicin-induced current at 10 uM by whole cell patch-clamp method", "format": "cell-based", "method_in_brief": "as §1"}, "ORAI1/STIM1": {"target": "ORAI1/STIM1 (Homo sapiens, UniProt Q96D31+Q13586)", "sequence (Q96D31 whole entry)": "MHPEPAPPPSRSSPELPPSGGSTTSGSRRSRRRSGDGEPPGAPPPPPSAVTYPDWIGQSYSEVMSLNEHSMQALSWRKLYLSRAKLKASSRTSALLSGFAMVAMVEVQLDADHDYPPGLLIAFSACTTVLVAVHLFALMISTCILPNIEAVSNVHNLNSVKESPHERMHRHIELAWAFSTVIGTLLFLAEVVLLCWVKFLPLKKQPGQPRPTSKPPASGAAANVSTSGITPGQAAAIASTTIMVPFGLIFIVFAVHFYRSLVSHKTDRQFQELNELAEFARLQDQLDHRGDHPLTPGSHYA", "sequence (Q13586 whole entry)": "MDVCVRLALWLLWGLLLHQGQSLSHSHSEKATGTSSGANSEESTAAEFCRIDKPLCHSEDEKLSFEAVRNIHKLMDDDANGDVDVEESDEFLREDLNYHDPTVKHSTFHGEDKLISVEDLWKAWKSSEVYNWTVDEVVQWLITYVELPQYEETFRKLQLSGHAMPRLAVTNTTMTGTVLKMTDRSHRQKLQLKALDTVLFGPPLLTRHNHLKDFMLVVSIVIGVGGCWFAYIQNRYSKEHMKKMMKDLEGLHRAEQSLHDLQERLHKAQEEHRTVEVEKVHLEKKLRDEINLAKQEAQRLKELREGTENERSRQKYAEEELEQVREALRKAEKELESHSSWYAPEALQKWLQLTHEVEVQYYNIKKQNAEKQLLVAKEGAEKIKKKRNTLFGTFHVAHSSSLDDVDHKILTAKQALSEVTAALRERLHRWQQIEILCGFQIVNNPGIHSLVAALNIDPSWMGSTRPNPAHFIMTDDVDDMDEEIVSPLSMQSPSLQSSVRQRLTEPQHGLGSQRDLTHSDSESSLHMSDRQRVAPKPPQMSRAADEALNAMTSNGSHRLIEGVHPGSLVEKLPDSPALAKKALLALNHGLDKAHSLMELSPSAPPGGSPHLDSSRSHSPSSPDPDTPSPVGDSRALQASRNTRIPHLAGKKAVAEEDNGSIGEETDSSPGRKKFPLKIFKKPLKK", "experiment": "Inhibition of STIM/Orai1 (unknown origin) expressed in HEK293 cells assessed as reduction in thapsigargin-induced Ca2+ influx at 10 uM in presence of Ca2+ by whole cell patch clamp method", "format": "cell-based", "details": "hek293, 10 µM"}, "[7]": {"experiment": "Toxicity in NSG/ICR mouse assessed as body weight loss at 200 mg/kg, ip administered once daily for 5 days", "format": "organism-based", "details": "in vivo, 120 h, dose 200 mg/kg/day, time 5 day", "method_in_brief": "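Mice (n = 5 per group) dosed at 200 mg/kg by intraperitoneal injection once daily for 5 consecutive days. Survival monitored. Body weight expressed as mean percent change ± SD relative to weight at the start of treatment (day 0), with 15% weight loss as the reference line.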"}, "[8]": {"target": "T1, Short transient receptor potential channel 3 (Homo sapiens, UniProt Q13507)", "T1 sequence (Q13507 whole entry)": "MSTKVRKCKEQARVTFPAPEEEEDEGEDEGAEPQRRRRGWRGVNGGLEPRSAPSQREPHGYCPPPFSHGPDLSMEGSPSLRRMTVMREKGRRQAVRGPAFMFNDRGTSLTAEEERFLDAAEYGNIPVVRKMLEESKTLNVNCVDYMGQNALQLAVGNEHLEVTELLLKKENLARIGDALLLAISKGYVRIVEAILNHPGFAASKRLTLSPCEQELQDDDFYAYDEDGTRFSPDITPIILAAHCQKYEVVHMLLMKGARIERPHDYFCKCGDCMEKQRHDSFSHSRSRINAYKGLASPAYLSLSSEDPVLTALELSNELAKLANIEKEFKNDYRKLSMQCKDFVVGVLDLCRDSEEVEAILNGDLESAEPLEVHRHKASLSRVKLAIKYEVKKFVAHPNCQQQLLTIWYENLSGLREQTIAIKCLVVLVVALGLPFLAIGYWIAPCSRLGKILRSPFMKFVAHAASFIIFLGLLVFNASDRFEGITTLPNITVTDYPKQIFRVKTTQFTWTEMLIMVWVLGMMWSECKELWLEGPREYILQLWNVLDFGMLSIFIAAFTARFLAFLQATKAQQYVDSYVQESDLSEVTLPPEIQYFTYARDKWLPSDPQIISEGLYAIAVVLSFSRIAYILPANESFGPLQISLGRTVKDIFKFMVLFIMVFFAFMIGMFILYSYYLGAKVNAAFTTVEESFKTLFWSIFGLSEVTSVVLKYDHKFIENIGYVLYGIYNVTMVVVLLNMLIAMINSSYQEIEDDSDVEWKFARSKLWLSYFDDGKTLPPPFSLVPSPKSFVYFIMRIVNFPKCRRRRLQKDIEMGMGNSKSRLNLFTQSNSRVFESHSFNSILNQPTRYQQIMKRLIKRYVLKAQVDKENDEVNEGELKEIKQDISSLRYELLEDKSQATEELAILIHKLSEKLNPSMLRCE", "experiment": "Inhibition of human TRPC3 expressed in HEK293 cells assessed as inhibition of GSK170-induced current in presence of 2 mM extracellular calcium by whole cell patch-clamp method", "format": "cell-based", "method_in_brief": "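hTRPC3 in HEK293 cells, whole-cell patch clamp with 2 mM extracellular Ca2+. Currents elicited by 1 μM GSK1702934A and challenged with a range of inhibitor concentrations by perfusion. Each concentration tested on separate cells and normalized to the cell's maximum amplitude. Dose–response curve built from the data; mean ± SD.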"}, "[9]": {"target": "T2, Short transient receptor potential channel 3 (Homo sapiens) (UniProt Q13507)", "T2 sequence (whole entry)": "T1 sequence (Q13507 whole entry)", "experiment": "Inhibition of human TRPC3 expressed in HEK293 cells assessed as inhibition of GSK170-induced current at 10 uM in absence of extracellular calcium by whole cell patch-clamp method relative to control", "format": "cell-based", "method_in_brief": "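Human TRPC3 transiently expressed in HEK293 cells; whole-cell patch clamp with Ca2+-free solutions. Channel activated by GSK1702934A, then test compound at 10 μM perfused with the agonist. Inhibition expressed as percentage of the agonist-evoked current; mean ± SD, n cells per compound.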"}}, "note": "Activity calls are given as the source filed them. The calls are words filed in the database; no cut-off is given here."}
{"compound": "CCNC(=O)c1cnn(-c2ccc(-n3ccc(Cl)c(Cl)c3=O)cc2)c1C(F)(F)F", "values": [{"measurement": "half-life", "setting": "[1]", "result": "> 4", "unit": "h"}, {"measurement": "Activity", "setting": "[2]", "result": "Active"}, {"measurement": "inhibition", "setting": "[3]", "result": "inactive"}, {"measurement": "inhibition", "setting": "[4]", "result": "inactive"}, {"measurement": "inhibition", "setting": "[5]", "result": "inactive"}, {"measurement": "inhibition", "setting": "[6]", "result": "inactive"}, {"measurement": "inhibition (INH)", "setting": "ORAI1/STIM1", "result": "Active"}, {"measurement": "Activity", "setting": "[7]", "result": "Non-Toxic"}, {"measurement": "IC50", "setting": "[8]", "result": 430, "unit": "nM"}, {"measurement": "inhibition", "setting": "[9]", "result": 89, "unit": "%"}]}
